Results as given in ChEMBL document CHEMBL1914320, “C4-alkylthiols with activity against Moraxella catarrhalis and Mycobacterium tuberculosis” (Bioorg Med Chem, 2011).
Active and inactive are the calls of the source. No cut-off for these calls is given here.

Columns and labels:
[1] = test system: Staphylococcus aureus; test: Antibacterial activity against non-beta-lactamase producing Staphylococcus aureus ATCC 25923 after 48 hrs by microdilution broth method; format: functional, organism-based
In short: (§1)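 Broth microdilution followed CLSI guidelines. Compound was dissolved in 95% ethanol, diluted at least 10-fold into Mueller-Hinton broth, then serially two-fold diluted from 500 to 15.6 μg/mL. Actively growing culture was added at 5 × 10^5 cells/mL. Plates ran 48 h at 37 °C, scored for visible growth at 24 and 48 h. MIC was the lowest concentration without growth. For MBC, 10 μL from each clear well was plated on MH agar. Controls were ethanol and penicillin. Triplicate.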

[2] = test system: Escherichia coli; test: Antibacterial activity against non-beta-lactamase producing Escherichia coli ATCC 25922 at 10 ug/disc after overnight incubation by disc diffusion assay; format: functional, organism-based
In short: (§2)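 Isolates were held at −80 °C. Five colonies were suspended in Mueller-Hinton broth to a 0.5 McFarland density and swabbed onto MH agar. Discs carried 10 μg compound, applied in methanol and dried at room temperature. Plates were incubated overnight at 37 °C, and the zone of inhibition was measured in mm from the disc edge. Controls were methanol-only and penicillin discs. Run blinded, in triplicate.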

[3] = test system: Moraxella catarrhalis; test: Antibacterial activity against beta-lactamase producing Moraxella catarrhalis isolate 2 at 10 ug/disc after overnight incubation by disc diffusion assay; format: functional; conditions: for zone of inhibition at 10 µg/disc: read-out: IZ; in short: as §2
[4] = test system: Pseudomonas aeruginosa; test: Antibacterial activity against non-beta-lactamase producing Pseudomonas aeruginosa ATCC 27853 at 10 ug/disc after overnight incubation by disc diffusion assay; format: functional, organism-based; in short: as §2
[5] = test system: Enterococcus faecalis; test: Antibacterial activity against non-beta-lactamase producing Enterococcus faecalis ATCC 29212 after 48 hrs by microdilution broth method; format: functional, organism-based; in short: as §1
[6] = test system: Escherichia coli; test: Antibacterial activity against non-beta-lactamase producing Escherichia coli ATCC 25922 after 48 hrs by microdilution broth method; format: functional, organism-based; in short: as §1
[7] = test system: Pseudomonas aeruginosa; test: Antibacterial activity against non-beta-lactamase producing Pseudomonas aeruginosa ATCC 27853 after 48 hrs by microdilution broth method; format: functional, organism-based; in short: as §1
[8] = test system: Moraxella catarrhalis; test: Antibacterial activity against beta-lactamase producing Moraxella catarrhalis isolate 4 at 10 ug/disc after overnight incubation by disc diffusion assay; format: functional; conditions: for zone of inhibition at 10 µg/disc: read-out: IZ; in short: as §2
[9] = test system: Moraxella catarrhalis; test: Antibacterial activity against beta-lactamase producing Moraxella catarrhalis isolate 1 at 10 ug/disc after overnight incubation by disc diffusion assay; format: functional; conditions: for zone of inhibition at 10 µg/disc: read-out: IZ; in short: as §2
[10] = test system: Moraxella catarrhalis; test: Antibacterial activity against beta-lactamase producing Moraxella catarrhalis isolate 3 at 10 ug/disc after overnight incubation by disc diffusion assay; format: functional; in short: as §2
[11] = test system: Staphylococcus aureus; test: Antibacterial activity against non-beta-lactamase producing Staphylococcus aureus ATCC 25923 at 10 ug/disc after overnight incubation by disc diffusion assay; format: functional, organism-based; in short: as §2
[12] = test system: Enterococcus faecalis; test: Antibacterial activity against non-beta-lactamase producing Enterococcus faecalis ATCC 29212 at 10 ug/disc after overnight incubation by disc diffusion assay; format: functional, organism-based; in short: as §2
[13] = test system: Moraxella catarrhalis; test: Antibacterial activity against beta-lactamase producing Moraxella catarrhalis isolate 5 at 10 ug/disc after overnight incubation by disc diffusion assay; format: functional; conditions: for zone of inhibition at 10 µg/disc: read-out: IZ; in short: as §2
[14] = test system: Moraxella catarrhalis; test: Antibacterial activity against beta-lactamase producing Moraxella catarrhalis isolate 4 at 500 ug/ml after overnight incubation by disc diffusion assay; format: functional, organism-based
[15] = test system: Moraxella catarrhalis; test: Antibacterial activity against beta-lactamase producing Moraxella catarrhalis isolate 5 at 500 ug/ml after overnight incubation by disc diffusion assay; format: functional, organism-based
[16] = test system: Mycobacterium tuberculosis; test: Antimycobacterial activity against wild type Mycobacterium tuberculosis H37Rv at 200 ug/ml by Alamar blue assay; format: functional, organism-based
[17] = test system: Moraxella catarrhalis; test: Antibacterial activity against beta-lactamase producing Moraxella catarrhalis isolate 6 at 500 ug/ml after overnight incubation by disc diffusion assay; format: functional, organism-based
[18] = test system: Moraxella catarrhalis; test: Antibacterial activity against beta-lactamase producing Moraxella catarrhalis isolate 2 at 500 ug/ml after overnight incubation by disc diffusion assay; format: functional, organism-based
[19] = test system: Moraxella catarrhalis; test: Antibacterial activity against beta-lactamase producing Moraxella catarrhalis isolate 3 at 500 ug/ml after overnight incubation by disc diffusion assay; format: functional, organism-based

Row | SMILES | Activity [1] | Activity [2] | Activity [4] | Activity [5] | Activity [6] | Activity [7] | inhibition zone (IZ) [10] | Activity [11] | Activity [12] | antibacterial activity (active/not active) [14] | antibacterial activity (active/not active) [15] | antimycobacterial activity (active/not active) [16] | antibacterial activity (active/not active) [17] | antibacterial activity (active/not active) [18] | antibacterial activity (active/not active) [19] | inhibition zone (IZ) [3] | inhibition zone (IZ) [8] | inhibition zone (IZ) [9] | inhibition zone (IZ) [13] | further results
1 | CCC(C=O)(CC)SSC(C=O)(CC)CC | inactive | inactive | inactive | inactive | inactive | inactive | inactive | inactive | inactive |  |  |  |  |  |  |  |  |  |  | zone of inhibition at 10 µg/disc [3]: 10 mm; zone of inhibition at 10 µg/disc [8]: 5 mm; zone of inhibition at 10 µg/disc [9]: 10 mm; zone of inhibition at 10 µg/disc [13]: 10 mm
2 | CCOC(=O)CN1C(=O)C(OC)C1C(S)(CC)CC (racemic) | inactive | inactive | inactive | inactive | inactive | inactive |  | inactive | inactive | inactive | inactive | inactive | inactive | inactive | inactive |  |  |  |  | 
3 | O=C1CC(SCCCO)N1 (racemic) | inactive | inactive | inactive | inactive | inactive | inactive |  | inactive | inactive | inactive | inactive | inactive | inactive | inactive | inactive |  |  |  |  | 
4 | O=C1CC(SCCO)N1 (racemic) | inactive | inactive | inactive | inactive | inactive | inactive |  | inactive | inactive | inactive | inactive | inactive | inactive | inactive | inactive |  |  |  |  | 
5 | O=C1CC(Sc2cccs2)N1S(=O)(=O)O (racemic) | inactive | inactive | inactive | inactive | inactive | inactive | inactive | inactive | inactive | Active | Active | Active | Active | Active | Active | inactive | inactive | inactive | inactive | 
6 | CCOC(=O)CN1C(=O)C(OC)C1C(CC)(CC)SSC(C=O)(CC)CC (racemic) | inactive | inactive | inactive | inactive | inactive | inactive | inactive | inactive | inactive | Active | Active | Active | Active | Active | Active | inactive | inactive |  |  | zone of inhibition at 10 µg/disc [9]: 20 mm; zone of inhibition at 10 µg/disc [13]: 3 mm
7 | Nc1ccc(SC2CC(=O)N2)cc1 (racemic) | inactive | inactive | inactive | inactive | inactive | inactive |  | inactive | inactive | Active | Active | Active | Active | Active | Active |  |  |  |  | 
8 | O=C1CC(Sc2ccc(S)cc2)N1S(=O)(=O)O (racemic) | inactive | inactive | inactive | inactive | inactive | inactive |  | inactive | inactive | Active | Active | Active | Active | Active | Active |  |  |  |  | 
9 | CCC(S)(CC)CO | inactive | inactive | inactive | inactive | inactive | inactive | inactive | inactive | inactive |  |  |  |  |  |  |  |  |  |  | zone of inhibition at 10 µg/disc [3]: 3 mm; zone of inhibition at 10 µg/disc [8]: 3 mm; zone of inhibition at 10 µg/disc [9]: 5 mm; zone of inhibition at 10 µg/disc [13]: 12 mm
10 | O=C1CC(Sc2ccccc2)N1 (racemic) | inactive | inactive | inactive | inactive | inactive | inactive | inactive | inactive | inactive | inactive | inactive | inactive | inactive | inactive | inactive | inactive | inactive | inactive | inactive | 
11 | CCOC(=O)CN1C(=O)C(OC)C1C(C)(C)SSC (racemic) | inactive | inactive | inactive | inactive | inactive | inactive | inactive | inactive | inactive | Active | Active | Active | Active | Active | Active | inactive | inactive | inactive | inactive | 
12 | O=C1CC(Sc2ccccc2)N1S(=O)(=O)O (racemic) | inactive | inactive | inactive | inactive | inactive | inactive | inactive | inactive | inactive |  |  |  |  |  |  | inactive | inactive | inactive | inactive | 
